Consider 5 molecules from ChEMBL document CHEMBL1240299, “C3-symmetric peptide scaffolds are functional mimetics of trimeric CD40L” (Nat Chem Biol, 2005).

The subject of experiment [1] is BL-41. The experiment in a line: Induction of apoptosis in CD40-positive human BL41 cells assessed as decrease in mitochondrial membrane potential after 16 hrs by mean fluorescence intensity. Type of experiment: functional, cell-based. In outline: (§1)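 BL41 Burkitt lymphoma cells in RPMI 1640 with 10% FBS were seeded at 5×10^5 ml⁻¹ and exposed to inducers at 37 °C (16 h). Apoptosis was read by flow cytometry, either as loss of DiOC₆(3) uptake (Δψm) or as annexin V–FITC/PI co-staining. Specific apoptosis % = (treated − control)×100/(100 − control). Values are means of three independent experiments.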

Experiment [2] concerns BL-41. The experiment in a line: Induction of apoptosis in CD40-positive human BL41 cells assessed as detection of phosphatidylserine expression using annexin V-FITC and propidium iodine staining by flow cytometry. Format: functional, cell-based. In outline: as §1
A general note: A flow cytometer gives signals particle by particle.

For experiment [3], the system named is BL-41. The experiment in a line: Induction of apoptosis in CD40-positive human BL41 cells assessed as level of CD40 expression by mean fluorescence intensity. Format: functional, cell-based.
In experiment [4] the test system is D1. The experiment in a line: Induction of mouse D1 cell maturation assessed as CD80 expression at 5 to 10 uM after 48 hrs by flow cytometry in presence of 10 ug/ml LPS inhibitor polymyxin B. Type of experiment: functional, cell-based. Summed up:
(§2)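 D1 cells (2×10^5 ml⁻¹, 48 h preculture) were treated 48 h with inducers in fresh medium. Assays were also run with polymyxin B present to exclude LPS-driven activation, and LPS at 10 µg ml⁻¹ was the reference stimulus. Cells were harvested in PBS/EDTA and surface maturation markers were measured by flow cytometry.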

Experiment [5] concerns D1. The experiment in a line: Induction of mouse D1 cell maturation assessed as CD86 expression at 5 to 10 uM after 48 hrs by flow cytometry in presence of 10 ug/ml LPS inhibitor polymyxin B. Format: functional, cell-based. In outline: as §2
Experiment [6] relates to D1. The experiment in a line: Induction of mouse D1 cell maturation assessed as CD54 expression at 5 to 10 uM after 48 hrs by flow cytometry in presence of 10 ug/ml LPS inhibitor polymyxin B. Type of experiment: functional, cell-based. Summed up: as §2
Experiment [7] deals with T1, Tumor necrosis factor receptor superfamily member 5 (Homo sapiens, UniProt P25942). The experiment in a line: Inhibition of recombinant human CD40L:mouse CD8 tail binding to human CD40 by surface plasmon resonance method. Summed up: (§3)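 hCD40:mIg was captured on an anti-mouse Ig chip. A fixed amount of soluble hCD40L:CD8 was premixed with increasing ligand concentrations, and the mixtures were injected at 25 °C in HBS-EP, 30 µl min⁻¹, 5 min association and 5 min dissociation. Regeneration was 50 mM HCl. Inhibition of CD40L binding was taken from reference-subtracted sensorgrams.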
T1 sequence (P25942 whole entry): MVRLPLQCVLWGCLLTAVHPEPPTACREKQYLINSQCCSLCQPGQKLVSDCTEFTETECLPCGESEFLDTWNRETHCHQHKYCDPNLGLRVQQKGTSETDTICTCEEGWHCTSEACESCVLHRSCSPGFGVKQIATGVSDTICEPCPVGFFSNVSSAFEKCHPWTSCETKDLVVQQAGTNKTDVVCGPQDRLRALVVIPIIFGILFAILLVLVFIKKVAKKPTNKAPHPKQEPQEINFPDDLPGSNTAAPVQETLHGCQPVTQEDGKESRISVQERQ
(Surface plasmon resonance follows binding to a sensor surface in real time, without labels.)

In experiment [8] the test system is BL-41. The experiment in a line: Induction of apoptosis in CD40-positive human BL41 cells assessed as decrease in reduction in DiOC6 dye uptake after DAPI staining by epifluorescence microscopy. Type of experiment: functional, cell-based.
Experiment [9] has as its target T1, Tumor necrosis factor receptor superfamily member 5. The experiment in a line: Inhibition of recombinant human CD40L:mouse CD8 tail binding to human CD40 at 10 uM by surface plasmon resonance method. Summed up:
as §3

In experiment [10] the target is T2, Tumor necrosis factor receptor superfamily member EDAR (Homo sapiens) (UniProt Q9UNE0).
T2 sequence (whole entry): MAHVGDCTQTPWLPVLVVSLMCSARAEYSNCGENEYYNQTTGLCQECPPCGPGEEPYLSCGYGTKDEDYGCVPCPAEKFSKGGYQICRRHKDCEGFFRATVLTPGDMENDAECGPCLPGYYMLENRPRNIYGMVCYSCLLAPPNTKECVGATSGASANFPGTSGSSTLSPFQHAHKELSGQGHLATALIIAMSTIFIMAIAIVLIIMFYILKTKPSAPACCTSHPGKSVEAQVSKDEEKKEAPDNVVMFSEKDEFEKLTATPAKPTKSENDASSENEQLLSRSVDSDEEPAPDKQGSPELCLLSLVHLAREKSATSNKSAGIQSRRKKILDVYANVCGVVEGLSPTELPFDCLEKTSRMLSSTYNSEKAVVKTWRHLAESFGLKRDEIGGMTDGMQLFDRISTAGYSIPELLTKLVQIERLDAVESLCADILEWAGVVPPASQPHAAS
The experiment in a line: Binding affinity to human Ectodysplasin-A receptor by surface plasmon resonance method. Summed up: (§4)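 TNFR:Fc fusion proteins were captured on an anti-Ig-coated CM5 chip at equivalent protein mass. An irrelevant IgG2a served as control surface. Ligands were injected at several concentrations at 25 °C in HBS-EP running buffer, pH 7.4, 30 µl min⁻¹ flow, 5 min association and 5 min dissociation, with 50 mM HCl regeneration. Reference-subtracted sensorgrams were fitted to binding models.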

Experiment [11] relates to A20. The experiment in a line: Induction of apoptosis in mouse CD40-expressing mouse A20 cells assessed as decrease in mitochondrial membrane potential after 16 hrs by mean fluorescence intensity. Type of experiment: functional, cell-based. Summed up:
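Mouse A20 lymphoma cells treated at 37 °C and analysed by flow cytometry for reduced DiOC₆(3) uptake (loss of mitochondrial membrane potential). Result given as percentage specific apoptosis relative to untreated control cells.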

Experiment [12] concerns the target Tumor necrosis factor receptor superfamily member 10A (Homo sapiens) (UniProt O00220). The experiment in a line: Binding affinity to human TNF-related apoptosis-inducing ligand receptor 1 by surface plasmon resonance method. In outline: as §4
Experiment [13] deals with T3, Tumor necrosis factor receptor superfamily member 1A (Homo sapiens) (UniProt P19438).
T3 sequence (whole entry): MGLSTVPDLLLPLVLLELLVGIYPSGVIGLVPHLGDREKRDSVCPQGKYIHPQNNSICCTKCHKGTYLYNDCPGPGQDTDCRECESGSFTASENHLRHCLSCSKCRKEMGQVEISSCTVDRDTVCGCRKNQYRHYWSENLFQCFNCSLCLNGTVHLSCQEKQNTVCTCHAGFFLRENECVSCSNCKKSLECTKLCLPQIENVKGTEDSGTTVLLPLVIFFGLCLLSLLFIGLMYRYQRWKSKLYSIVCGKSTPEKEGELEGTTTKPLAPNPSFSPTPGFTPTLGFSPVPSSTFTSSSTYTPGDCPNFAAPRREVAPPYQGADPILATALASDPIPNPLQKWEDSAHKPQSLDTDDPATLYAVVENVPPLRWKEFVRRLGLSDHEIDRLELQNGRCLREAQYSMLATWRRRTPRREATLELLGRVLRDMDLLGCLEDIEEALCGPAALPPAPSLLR
The experiment in a line: Binding affinity to human TNFR1 by surface plasmon resonance method. Summed up: as §4

The test system of experiment [14] is D1. The experiment in a line: Induction of interleukin-12 production in mouse D1 cells by RT-PCR method. Format: functional, cell-based. In outline: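 D1 cells, precultured 48 h at 2×10^5 ml⁻¹, were given fresh medium containing inducers. After incubation, RNA was analysed by comparative RT-PCR for IL-12 p40 mRNA, with Gapdh as housekeeping control. LPS at 10 µg ml⁻¹ served as reference stimulus.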

Experiment [15] has as its target T4, Tumor necrosis factor receptor superfamily member 17 (Mus musculus) (UniProt O88472).
T4 sequence (whole entry): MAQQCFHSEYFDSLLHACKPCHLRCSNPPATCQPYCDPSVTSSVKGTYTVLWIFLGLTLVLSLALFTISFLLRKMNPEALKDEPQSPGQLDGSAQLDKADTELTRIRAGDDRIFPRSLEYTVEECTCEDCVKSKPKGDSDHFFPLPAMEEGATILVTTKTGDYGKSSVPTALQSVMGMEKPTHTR
The experiment in a line: Binding affinity to mouse B-cell maturation protein by surface plasmon resonance method. In outline: as §4

Experiment [16] deals with T5, Tumor necrosis factor receptor superfamily member 1B (Homo sapiens) (UniProt P20333).
T5 sequence (whole entry): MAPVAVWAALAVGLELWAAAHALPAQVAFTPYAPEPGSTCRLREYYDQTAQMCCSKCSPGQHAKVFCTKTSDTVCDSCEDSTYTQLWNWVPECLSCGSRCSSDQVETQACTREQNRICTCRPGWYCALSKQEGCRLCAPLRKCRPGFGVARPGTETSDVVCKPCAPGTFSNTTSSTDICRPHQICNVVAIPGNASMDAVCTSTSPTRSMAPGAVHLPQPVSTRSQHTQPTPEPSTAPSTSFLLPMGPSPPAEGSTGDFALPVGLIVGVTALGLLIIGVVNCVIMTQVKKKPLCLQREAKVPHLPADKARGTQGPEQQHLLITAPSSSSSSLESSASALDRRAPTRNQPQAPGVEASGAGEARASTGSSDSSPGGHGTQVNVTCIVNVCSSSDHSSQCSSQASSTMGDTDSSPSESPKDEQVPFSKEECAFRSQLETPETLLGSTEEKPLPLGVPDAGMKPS
The experiment in a line: Binding affinity to human Tumor necrosis factor receptor 2 by surface plasmon resonance method. In outline:
as §4

The target in experiment [17] is Tumor necrosis factor receptor superfamily member 3 (Homo sapiens) (UniProt P36941). The experiment in a line: Binding affinity to human lymphotoxin beta receptor by surface plasmon resonance method. Summed up:
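TNFR:Fc fusion captured at 5 µl min⁻¹ on a CM5 chip precoated by amine coupling with rabbit anti-mouse Ig or goat anti-human Ig (~10,000 RU). Mimetics injected at several concentrations at 30 µl min⁻¹, 5 min association and 5 min dissociation, 25 °C, HBS-EP pH 7.4. Regeneration 30 s with 50 mM HCl. Control-channel sensorgrams subtracted and fitted to binding models.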

The nature of experiment [18]: Activation of NF-kappaB pathway in mouse D1 cells assessed as increased degradation of IkappaBalpha protein by immunoblotting assay. Type of experiment: functional, cell-based. Summed up: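 D1 dendritic cells grown in IMDM with 10% FBS and 30% NIH/3T3 supernatant as GM-CSF source; 2×10^5 cells ml⁻¹ precultured 48 h, then fresh medium with inducers added. Cells washed, harvested in PBS/2 mM EDTA, lysed and immunoblotted for IκBα, with actin as loading reference; IκBα/actin band intensity ratio reported.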
In general terms: A western blot detects proteins with antibodies after separation by electrophoresis.

The source made the active and inactive calls. The calls are words filed in the database; no cut-off is given here. Non-standard residues stand in square brackets, D forms with d. Residues, ends and D or L forms follow the SMILES beside them. Groups on a side chain read outwards from the residue. Ahx = NCCCCCC(=O)O

Sequence of Tumor necrosis factor receptor superfamily member 10A (Homo sapiens) (O00220 whole entry): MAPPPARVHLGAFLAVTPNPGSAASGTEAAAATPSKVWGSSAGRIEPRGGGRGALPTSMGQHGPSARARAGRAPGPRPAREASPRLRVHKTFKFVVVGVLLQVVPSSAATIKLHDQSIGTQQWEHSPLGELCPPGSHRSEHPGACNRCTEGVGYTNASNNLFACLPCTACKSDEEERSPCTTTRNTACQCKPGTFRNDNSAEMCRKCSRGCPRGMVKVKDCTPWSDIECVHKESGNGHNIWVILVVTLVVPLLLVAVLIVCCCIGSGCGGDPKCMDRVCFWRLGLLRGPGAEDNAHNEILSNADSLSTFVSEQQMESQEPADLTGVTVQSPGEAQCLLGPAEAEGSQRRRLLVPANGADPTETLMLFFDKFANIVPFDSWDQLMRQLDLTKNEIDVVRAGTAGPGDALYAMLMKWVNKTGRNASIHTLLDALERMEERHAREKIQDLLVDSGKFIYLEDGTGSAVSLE
Sequence of Tumor necrosis factor receptor superfamily member 3 (Homo sapiens) (P36941 whole entry, the tested form may be a part): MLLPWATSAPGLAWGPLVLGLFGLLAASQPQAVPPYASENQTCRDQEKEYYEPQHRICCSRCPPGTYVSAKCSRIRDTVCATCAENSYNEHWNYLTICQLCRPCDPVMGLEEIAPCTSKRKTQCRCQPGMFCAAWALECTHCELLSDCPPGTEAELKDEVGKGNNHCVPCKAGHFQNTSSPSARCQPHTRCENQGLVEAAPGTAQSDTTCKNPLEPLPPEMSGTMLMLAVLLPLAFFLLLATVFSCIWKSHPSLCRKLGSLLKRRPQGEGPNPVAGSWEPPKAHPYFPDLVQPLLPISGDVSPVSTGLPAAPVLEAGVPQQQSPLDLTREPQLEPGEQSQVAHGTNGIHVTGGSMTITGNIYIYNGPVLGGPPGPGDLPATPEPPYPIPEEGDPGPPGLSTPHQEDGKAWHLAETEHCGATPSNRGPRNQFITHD

Consider `C[C@H]1NC(=O)[C@H](CCCCN)NC(=O)[C@@H](C)NC(=O)[C@H](CCCCN)NC(=O)[C@@H](C)NC(=O)[C@H](CCCCN)NC1=O`, for which the result in experiment [1], in experiment [2], in experiment [3], in experiment [4], in experiment [5] and in experiment [6] was inactive. For the same molecule, the result in experiment [8] was inactive. Besides, the inhibition result in experiment [7] was “inactive”.
Turning to `C[C@@H](NC(=O)[C@H](CCCCNC(=O)CCCCCNC(=O)[C@H](Cc1ccc(O)cc1)NC(=O)[C@H](Cc1ccc(O)cc1)NC(=O)CNC(=O)[C@@H](N)CCCCN)NC(=O)[C@@H](C)NC(=O)[C@H](CCCCNC(=O)CCCCCNC(=O)[C@H](Cc1ccc(O)cc1)NC(=O)[C@H](Cc1ccc(O)cc1)NC(=O)CNC(=O)[C@@H](N)CCCCN)NC(=O)[C@@H](C)NC(=O)[C@@H](N)CCCCNC(=O)CCCCCNC(=O)[C@H](Cc1ccc(O)cc1)NC(=O)[C@H](Cc1ccc(O)cc1)NC(=O)CNC(=O)[C@@H](N)CCCCN)C(=O)O`, the outcome in experiment [1], in experiment [2], in experiment [3], in experiment [4], in experiment [5] and in experiment [6] was inactive. Moreover, the result in experiment [8] was inactive. For the same molecule, in experiment [7], the inhibition entry is “inactive”.
As for `NCCCC[C@H](N)C(=O)NCC(=O)N[C@@H](Cc1ccc(O)cc1)C(=O)N[C@@H](Cc1ccc(O)cc1)C(=O)NCCCCCC(=O)O` (H-KGYY[Ahx]-OH), the outcome in [1], in [2], in experiment [3], in experiment [4], in experiment [5] and in experiment [6] was inactive. In addition, the outcome in experiment [8] was inactive. Moreover, the inhibition entry in experiment [7] is “inactive”.
As for `NCCCC[C@H](N)C(=O)NCC(=O)N[C@@H](Cc1ccc(O)cc1)C(=O)N[C@@H](Cc1ccc(O)cc1)C(=O)NCCCCCC(=O)NCCCOCC(COCCCNC(=O)CCCCCNC(=O)[C@H](Cc1ccc(O)cc1)NC(=O)[C@H](Cc1ccc(O)cc1)NC(=O)CNC(=O)[C@@H](N)CCCCN)(COCCCNC(=O)CCCCCNC(=O)[C@H](Cc1ccc(O)cc1)NC(=O)[C@H](Cc1ccc(O)cc1)NC(=O)CNC(=O)[C@@H](N)CCCCN)NC(=O)CCC(N)=O`, the inhibition in experiment [9] is 20%. Also, the result in experiment [1], in experiment [2], in [3] and in experiment [8] was inactive. Besides, the IC50 in experiment [7] is over 10000 nM.
Consider `C[C@H]1NC(=O)[C@H](CCCCNC(=O)CCCCCNC(=O)[C@H](Cc2ccc(O)cc2)NC(=O)[C@H](Cc2ccc(O)cc2)NC(=O)CNC(=O)[C@@H](N)CCCCN)NC(=O)[C@@H](C)NC(=O)[C@H](CCCCNC(=O)CCCCCNC(=O)[C@H](Cc2ccc(O)cc2)NC(=O)[C@H](Cc2ccc(O)cc2)NC(=O)CNC(=O)[C@@H](N)CCCCN)NC(=O)[C@@H](C)NC(=O)[C@H](CCCCNC(=O)CCCCCNC(=O)[C@H](Cc2ccc(O)cc2)NC(=O)[C@H](Cc2ccc(O)cc2)NC(=O)CNC(=O)[C@@H](N)CCCCN)NC1=O` (cyclo(K([Ahx-Tyr-Tyr-Gly-Lys])[dA]K([Ahx-Tyr-Tyr-Gly-Lys])[dA]K([Ahx-Tyr-Tyr-Gly-Lys])[dA])), for which the result in experiment [10], in experiment [12], in experiment [13], in experiment [15], in [16] and in experiment [17] was inactive. For the same molecule, the result in experiment [11], in experiment [1], in experiment [2], in experiment [14], in [3] and in [4] was Active. Also, the outcome in experiment [5], in experiment [6], in [18] and in [8] was Active. For the same molecule, the IC50 in experiment [7] was determined as 78 nM.

In general, inhibition refers to the change of the read-out against control, counted positive when it falls. As a reminder, the IC50 is the concentration at which inhibition is half-maximal.
